Source: ChEMBL document CHEMBL4689842, “EUbOPEN Chemogenomics Library wave 1” (2021)

Assays:
Type in all cases: toxicity, cell-based
HEK-293T = assay: Incucyte cell viability with HEK293T; settings: human, 10 µM, compound concentration 10 uM; note: filed as whole numbers so only -1 and 0 and 1 occur
Fibroblast [1] = assay: Incucyte cell viability with human fibroblast; settings: 10 µM, compound concentration 10 uM; note: filed as whole numbers so only -1 and 0 and 1 occur
U2OS = assay: Incucyte cell viability with U2OS; settings: human, 10 µM, compound concentration 10 uM; note: filed as whole numbers so only -1 and 0 and 1 occur
Fibroblast [2] = assay: Multiplex assay against human fibroblast
In short: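 At seeding, live cells were stained with Hoechst33342, BioTracker Green Microtubule Cytoskeleton Dye, MitoTracker Red and Annexin V Alexa Fluor 680. After compound addition they were imaged on a CQ1 microscope at 37°C and 5% CO2, and CellPathfinder machine-learning gating sorted them into Hoechst high-intensity objects or normal cells, with normal cells further split into healthy, pyknosed or fragmented nuclei and pyknosed cells into mitotic or apoptotic. Tubulin, mitochondrial-mass and membrane-permeability phenotypes are given as per cents of cells with healthy nuclei.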

[3] = 6 h, replicate number 1, timepoint 6 hours
[4] = 12 h, replicate number 1, timepoint 12 hours
[5] = 18 h, replicate number 1, timepoint 18 hours
[6] = 24 h, replicate number 1, timepoint 24 hours
[7] = 12 h, 1 µM, compound concentration 1 uM, replicate 1
[8] = 12 h, 1 µM, compound concentration 1 uM, replicate 2
[9] = 12 h, 10 µM, compound concentration 10 uM, replicate 1
[10] = 12 h, 10 µM, compound concentration 10 uM, replicate 2
[11] = 24 h, 1 µM, compound concentration 1 uM, replicate 1
[12] = 24 h, 1 µM, compound concentration 1 uM, replicate 2
[13] = 24 h, 10 µM, compound concentration 10 uM, replicate 1
[14] = 24 h, 10 µM, compound concentration 10 uM, replicate 2

Cl.Cl.NC1(c2ccc(-c3nc4ccn5c(=O)[nH]nc5c4cc3-c3ccccc3)cc2)CCC1
Growth Rate (HEK-293T; [3]): 0 | Growth Rate (HEK-293T; [4]): 0 | Growth Rate (HEK-293T; [5]): 0 | Growth Rate (HEK-293T; [6]): 0 | Growth Rate (Fibroblast [1]; [3]): 0 | Growth Rate (Fibroblast [1]; [4]): 0 | Growth Rate (Fibroblast [1]; [5]): 0 | Growth Rate (Fibroblast [1]; [6]): 0 | Growth Rate (U2OS; 0 h, replicate number 1, timepoint 0 hours): 0 | Growth Rate (U2OS; [3]): 1 | Growth Rate (U2OS; [4]): 1 | Growth Rate (U2OS; [5]): 1 | Growth Rate (U2OS; [6]): 1 | Population Apoptotic (%) (Fibroblast [2]; [7]): 71% | Population Fragmented Nuclei (%) (Fibroblast [2]; [7]): 35% | Population Healthy Nuclei (%) (Fibroblast [2]; [7]): 48% | Population Hoechst High Intensity Objects (%) (Fibroblast [2]; [7]): 42% | Population Membrane Permeable-Phenotype (%) (Fibroblast [2]; [7]): 4% | Population Mitotic Cells (%) (Fibroblast [2]; [7]): 28% | Population Normal (%) (Fibroblast [2]; [7]): 57% | Population Pyknosed Nuclei (%) (Fibroblast [2]; [7]): 15% | Population Tubulin-Different-Phenotype (%) (Fibroblast [2]; [7]): 6% | Total Cell Count (Fibroblast [2]; [7]): 437 | Population Apoptotic (%) (Fibroblast [2]; [8]): 87% | Population Fragmented Nuclei (%) (Fibroblast [2]; [8]): 55% | Population Healthy Nuclei (%) (Fibroblast [2]; [8]): 35% | Population Hoechst High Intensity Objects (%) (Fibroblast [2]; [8]): 45% | Population Membrane Permeable-Phenotype (%) (Fibroblast [2]; [8]): 19% | Population Mitochondria Different-Phenotype (%) (Fibroblast [2]; [8]): 0% | Population Mitotic Cells (%) (Fibroblast [2]; [8]): 12% | Population Normal (%) (Fibroblast [2]; [8]): 54% | Population Pyknosed Nuclei (%) (Fibroblast [2]; [8]): 9% | Population Tubulin-Different-Phenotype (%) (Fibroblast [2]; [8]): 16% | Total Cell Count (Fibroblast [2]; [8]): 161 | Population Apoptotic (%) (Fibroblast [2]; [9]): 37% | Population Fragmented Nuclei (%) (Fibroblast [2]; [9]): 19% | Population Healthy Nuclei (%) (Fibroblast [2]; [9]): 38% | Population Hoechst High Intensity Objects (%) (Fibroblast [2]; [9]): 49% | Population Membrane Permeable-Phenotype (%) (Fibroblast [2]; [9]): 7% | Population Mitochondria Different-Phenotype (%) (Fibroblast [2]; [9]): 4% | Population Mitotic Cells (%) (Fibroblast [2]; [9]): 62% | Population Normal (%) (Fibroblast [2]; [9]): 50% | Population Pyknosed Nuclei (%) (Fibroblast [2]; [9]): 41% | Population Tubulin-Different-Phenotype (%) (Fibroblast [2]; [9]): 42% | Total Cell Count (Fibroblast [2]; [9]): 610 | Population Apoptotic (%) (Fibroblast [2]; [10]): 80% | Population Fragmented Nuclei (%) (Fibroblast [2]; [10]): 71% | Population Healthy Nuclei (%) (Fibroblast [2]; [10]): 14% | Population Hoechst High Intensity Objects (%) (Fibroblast [2]; [10]): 69% | Population Membrane Permeable-Phenotype (%) (Fibroblast [2]; [10]): 0% | Population Mitochondria Different-Phenotype (%) (Fibroblast [2]; [10]): 40% | Population Mitotic Cells (%) (Fibroblast [2]; [10]): 20% | Population Normal (%) (Fibroblast [2]; [10]): 30% | Population Pyknosed Nuclei (%) (Fibroblast [2]; [10]): 14% | Population Tubulin-Different-Phenotype (%) (Fibroblast [2]; [10]): 20% | Total Cell Count (Fibroblast [2]; [10]): 114 | Population Apoptotic (%) (Fibroblast [2]; [11]): 45% | Population Fragmented Nuclei (%) (Fibroblast [2]; [11]): 33% | Population Healthy Nuclei (%) (Fibroblast [2]; [11]): 51% | Population Hoechst High Intensity Objects (%) (Fibroblast [2]; [11]): 49% | Population Membrane Permeable-Phenotype (%) (Fibroblast [2]; [11]): 1% | Population Mitochondria Different-Phenotype (%) (Fibroblast [2]; [11]): 1% | Population Mitotic Cells (%) (Fibroblast [2]; [11]): 54% | Population Normal (%) (Fibroblast [2]; [11]): 50% | Population Pyknosed Nuclei (%) (Fibroblast [2]; [11]): 15% | Population Tubulin-Different-Phenotype (%) (Fibroblast [2]; [11]): 9% | Total Cell Count (Fibroblast [2]; [11]): 428 | Population Apoptotic (%) (Fibroblast [2]; [12]): 57% | Population Fragmented Nuclei (%) (Fibroblast [2]; [12]): 57% | Population Healthy Nuclei (%) (Fibroblast [2]; [12]): 32% | Population Hoechst High Intensity Objects (%) (Fibroblast [2]; [12]): 51% | Population Membrane Permeable-Phenotype (%) (Fibroblast [2]; [12]): 8% | Population Mitochondria Different-Phenotype (%) (Fibroblast [2]; [12]): 0% | Population Mitotic Cells (%) (Fibroblast [2]; [12]): 42% | Population Normal (%) (Fibroblast [2]; [12]): 48% | Population Pyknosed Nuclei (%) (Fibroblast [2]; [12]): 9% | Population Tubulin-Different-Phenotype (%) (Fibroblast [2]; [12]): 16% | Total Cell Count (Fibroblast [2]; [12]): 157 | Population Apoptotic (%) (Fibroblast [2]; [13]): 24% | Population Fragmented Nuclei (%) (Fibroblast [2]; [13]): 17% | Population Healthy Nuclei (%) (Fibroblast [2]; [13]): 38% | Population Hoechst High Intensity Objects (%) (Fibroblast [2]; [13]): 53% | Population Membrane Permeable-Phenotype (%) (Fibroblast [2]; [13]): 5% | Population Mitochondria Different-Phenotype (%) (Fibroblast [2]; [13]): 10% | Population Mitotic Cells (%) (Fibroblast [2]; [13]): 75% | Population Normal (%) (Fibroblast [2]; [13]): 46% | Population Pyknosed Nuclei (%) (Fibroblast [2]; [13]): 44% | Population Tubulin-Different-Phenotype (%) (Fibroblast [2]; [13]): 42% | Total Cell Count (Fibroblast [2]; [13]): 622 | Population Apoptotic (%) (Fibroblast [2]; [14]): 83% | Population Fragmented Nuclei (%) (Fibroblast [2]; [14]): 70% | Population Healthy Nuclei (%) (Fibroblast [2]; [14]): 14% | Population Hoechst High Intensity Objects (%) (Fibroblast [2]; [14]): 57% | Population Membrane Permeable-Phenotype (%) (Fibroblast [2]; [14]): 50% | Population Mitochondria Different-Phenotype (%) (Fibroblast [2]; [14]): 33% | Population Mitotic Cells (%) (Fibroblast [2]; [14]): 16% | Population Normal (%) (Fibroblast [2]; [14]): 42% | Population Pyknosed Nuclei (%) (Fibroblast [2]; [14]): 14% | Population Tubulin-Different-Phenotype (%) (Fibroblast [2]; [14]): 16% | Total Cell Count (Fibroblast [2]; [14]): 97
